Data reported in ChEMBL document CHEMBL3414471 (J Med Chem, 2015).
Active and inactive are the calls of the source. No cut-off for these calls is given here.

Assays:
[1] = Bioavailability in mouse; format: ADME, organism-based; settings: in vivo
[2] = biological target: T1, 5-hydroxytryptamine receptor 2A (Homo sapiens, UniProt P28223); assay: Agonist activity at human 5-HT2A receptor expressed in HEK293 cells assessed as calcium flux by FLIPR assay; format: functional, cell-based
CYP2C19 = CYP2C19 (Homo sapiens, UniProt P33261); assay: Inhibition of human CYP2C19 using omeprazole as substrate at 10 uM; format: ADME; settings: probe omeprazole
Sequence of CYP2C19 (P33261 whole entry): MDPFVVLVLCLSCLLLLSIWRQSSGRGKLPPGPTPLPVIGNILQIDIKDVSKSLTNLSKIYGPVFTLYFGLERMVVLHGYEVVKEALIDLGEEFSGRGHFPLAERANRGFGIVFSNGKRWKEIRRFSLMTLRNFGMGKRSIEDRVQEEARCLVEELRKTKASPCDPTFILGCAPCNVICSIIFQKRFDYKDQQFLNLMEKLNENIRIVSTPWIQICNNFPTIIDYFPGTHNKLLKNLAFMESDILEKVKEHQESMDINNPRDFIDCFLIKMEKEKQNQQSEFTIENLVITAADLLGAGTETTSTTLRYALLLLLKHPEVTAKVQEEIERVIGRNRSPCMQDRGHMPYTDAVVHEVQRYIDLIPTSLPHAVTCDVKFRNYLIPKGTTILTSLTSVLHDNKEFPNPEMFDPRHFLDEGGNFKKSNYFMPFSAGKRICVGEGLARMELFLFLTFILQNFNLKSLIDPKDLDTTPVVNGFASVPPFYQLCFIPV

CYP2C9 = CYP2C9 (Homo sapiens, UniProt P11712); assay: Inhibition of human CYP2C9 using diclofenac as substrate at 10 uM; format: ADME; settings: probe diclofenac
Sequence of CYP2C9 (P11712 whole entry): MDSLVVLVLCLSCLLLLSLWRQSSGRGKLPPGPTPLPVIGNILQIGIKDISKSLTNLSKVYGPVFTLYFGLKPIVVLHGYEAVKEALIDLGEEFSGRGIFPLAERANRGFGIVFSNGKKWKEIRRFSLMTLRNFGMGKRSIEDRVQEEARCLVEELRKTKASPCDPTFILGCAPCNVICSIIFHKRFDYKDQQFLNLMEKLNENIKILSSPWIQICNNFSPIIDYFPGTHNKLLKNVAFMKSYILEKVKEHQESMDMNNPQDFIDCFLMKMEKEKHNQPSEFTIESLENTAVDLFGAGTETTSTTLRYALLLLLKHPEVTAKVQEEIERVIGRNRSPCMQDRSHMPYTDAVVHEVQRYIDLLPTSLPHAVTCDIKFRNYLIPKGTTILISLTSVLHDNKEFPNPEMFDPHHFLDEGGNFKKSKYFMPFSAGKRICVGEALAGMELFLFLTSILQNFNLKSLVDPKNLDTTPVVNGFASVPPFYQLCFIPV

Homo sapiens = species: Homo sapiens; assay: Selectivity ratio of EC50 for human 5-HT2A receptor to EC50 for human 5HT2C receptor
[3] = biological target: 5-hydroxytryptamine receptor 6 (Homo sapiens, UniProt P50406); assay: Binding affinity to 5HT6 receptor (unknown origin)
CYP2D6 = CYP2D6 (Homo sapiens, UniProt P10635); assay: Inhibition of human CYP2D6 using dextromethorphan as substrate at 10 uM; format: ADME; settings: probe dextromethorphan
D(3) dopamine receptor = D(3) dopamine receptor (Homo sapiens, UniProt P35462); assay: Binding affinity to dopamine D3 receptor (unknown origin)
Sequence of D(3) dopamine receptor (P35462 whole entry): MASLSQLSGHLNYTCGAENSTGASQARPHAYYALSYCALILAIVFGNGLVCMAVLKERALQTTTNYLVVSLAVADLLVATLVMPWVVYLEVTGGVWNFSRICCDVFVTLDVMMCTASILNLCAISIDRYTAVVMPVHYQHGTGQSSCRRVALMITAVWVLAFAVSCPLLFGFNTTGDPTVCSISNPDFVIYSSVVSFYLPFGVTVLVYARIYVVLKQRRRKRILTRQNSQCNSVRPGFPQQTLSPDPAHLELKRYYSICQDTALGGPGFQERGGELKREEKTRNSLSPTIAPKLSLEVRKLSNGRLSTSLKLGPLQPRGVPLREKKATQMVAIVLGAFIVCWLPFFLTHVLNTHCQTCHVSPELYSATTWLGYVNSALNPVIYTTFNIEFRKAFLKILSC

[4] = biological target: 5-hydroxytryptamine receptor 7 (Homo sapiens, UniProt P34969); assay: Binding affinity to 5HT7 receptor (unknown origin)
CYP3A4 = CYP3A4 (Homo sapiens, UniProt P08684); assay: Inhibition of human CYP3A4 using midazolam as substrate at 10 uM; format: ADME; settings: probe midazolam
Outline: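 Human liver microsomes with test compound at 10 µM; percent inhibition determined using bupropion (2B6), dextromethorphan (2D6) or midazolam (3A/3A4) as probe substrates.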

[5] = biological target: T2, 5-hydroxytryptamine receptor 2C (Homo sapiens) (UniProt P28335); assay: Agonist activity at human 5-HT2C receptor expressed in HEK293 cells assessed as calcium flux by FLIPR assay relative to 5-HT; format: functional, cell-based
T2 sequence (whole entry): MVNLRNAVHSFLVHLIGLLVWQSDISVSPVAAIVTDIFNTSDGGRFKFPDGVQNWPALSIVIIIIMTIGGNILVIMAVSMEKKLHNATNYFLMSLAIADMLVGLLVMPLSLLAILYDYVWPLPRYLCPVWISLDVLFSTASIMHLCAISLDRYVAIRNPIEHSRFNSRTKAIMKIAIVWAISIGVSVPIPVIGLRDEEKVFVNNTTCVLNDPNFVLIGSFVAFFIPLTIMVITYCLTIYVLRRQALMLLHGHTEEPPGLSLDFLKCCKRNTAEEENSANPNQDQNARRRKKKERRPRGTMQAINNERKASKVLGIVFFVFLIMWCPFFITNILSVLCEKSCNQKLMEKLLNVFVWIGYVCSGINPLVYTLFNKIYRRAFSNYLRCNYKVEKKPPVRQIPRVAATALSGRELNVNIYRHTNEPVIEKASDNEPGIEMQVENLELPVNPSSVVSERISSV
Outline: (§1)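 Flp-In-293 cells stably expressing human 5-HT2A, 5-HT2B or 5-HT2C-INI; grown 24–48 h in DMEM/10% dialyzed FBS, plated on poly-L-Lys at 12000 cells/well in 1% dialyzed FBS for 24 h. Loaded 1 h at 37 °C with calcium dye in HBSS, 20 mM Hepes pH 7.40, 2.5 mM probenecid.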

hERG (KCNH2) [6] = biological target: T3, hERG (KCNH2) (Homo sapiens, UniProt Q12809); assay: (§2) Inhibition of human ERG channel expressed in CHO cells at […] by patch clamp method; format: cell-based; settings: CHO cells expressing human ERG channel
T3 sequence (Q12809 whole entry): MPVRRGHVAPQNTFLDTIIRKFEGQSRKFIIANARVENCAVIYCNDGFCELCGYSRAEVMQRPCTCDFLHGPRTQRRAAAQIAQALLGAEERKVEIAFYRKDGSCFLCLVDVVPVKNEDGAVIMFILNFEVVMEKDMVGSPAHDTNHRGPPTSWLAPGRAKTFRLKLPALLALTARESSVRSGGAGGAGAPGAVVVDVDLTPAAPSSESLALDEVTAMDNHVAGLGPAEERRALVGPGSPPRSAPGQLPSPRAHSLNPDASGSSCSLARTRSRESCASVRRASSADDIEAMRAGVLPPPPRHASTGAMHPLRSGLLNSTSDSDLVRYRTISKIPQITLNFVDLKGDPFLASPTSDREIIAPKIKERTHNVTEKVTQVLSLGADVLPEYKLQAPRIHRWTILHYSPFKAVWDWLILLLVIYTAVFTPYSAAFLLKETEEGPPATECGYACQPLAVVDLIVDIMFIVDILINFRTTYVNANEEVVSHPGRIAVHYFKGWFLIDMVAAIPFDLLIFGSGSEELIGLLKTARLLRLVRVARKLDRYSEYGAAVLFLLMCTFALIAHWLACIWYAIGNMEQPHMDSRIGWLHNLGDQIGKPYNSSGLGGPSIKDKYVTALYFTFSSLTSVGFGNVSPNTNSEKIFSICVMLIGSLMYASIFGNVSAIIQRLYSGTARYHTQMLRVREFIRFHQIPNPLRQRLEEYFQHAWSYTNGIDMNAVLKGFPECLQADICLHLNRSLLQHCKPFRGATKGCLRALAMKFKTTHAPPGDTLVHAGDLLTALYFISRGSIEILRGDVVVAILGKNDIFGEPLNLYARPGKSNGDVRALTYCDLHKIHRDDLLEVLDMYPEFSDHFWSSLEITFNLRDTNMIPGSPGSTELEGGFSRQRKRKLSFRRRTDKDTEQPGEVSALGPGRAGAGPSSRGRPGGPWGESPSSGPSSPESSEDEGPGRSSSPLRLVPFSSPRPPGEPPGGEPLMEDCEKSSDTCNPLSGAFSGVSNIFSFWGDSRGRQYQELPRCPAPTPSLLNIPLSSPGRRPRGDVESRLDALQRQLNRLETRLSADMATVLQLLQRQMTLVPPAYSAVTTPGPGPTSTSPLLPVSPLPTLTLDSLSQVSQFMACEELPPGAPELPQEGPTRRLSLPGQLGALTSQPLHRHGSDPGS

[7] = biological target: T1, 5-hydroxytryptamine receptor 2A; assay: Agonist activity at human 5-HT2A receptor expressed in HEK293 cells assessed as calcium flux by FLIPR assay relative to 5-HT; format: functional, cell-based; outline: as §1
hERG (KCNH2) [8] = biological target: T3, hERG (KCNH2); assay: Inhibition of human ERG channel expressed in CHO cells at 30 uM by patch clamp method; format: cell-based; settings: CHO cells expressing human ERG channel
Outline: (§3)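 hERG current recorded in CHO cells by automated patch clamp; percent inhibition at 0.37, 1.1, 3.3, 10 and 30 µM.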

[9] = biological target: 5-hydroxytryptamine receptor 1A (Homo sapiens, UniProt P08908); assay: Binding affinity to 5HT1A receptor (unknown origin)
Sequence of 5-hydroxytryptamine receptor 1A (P08908 whole entry): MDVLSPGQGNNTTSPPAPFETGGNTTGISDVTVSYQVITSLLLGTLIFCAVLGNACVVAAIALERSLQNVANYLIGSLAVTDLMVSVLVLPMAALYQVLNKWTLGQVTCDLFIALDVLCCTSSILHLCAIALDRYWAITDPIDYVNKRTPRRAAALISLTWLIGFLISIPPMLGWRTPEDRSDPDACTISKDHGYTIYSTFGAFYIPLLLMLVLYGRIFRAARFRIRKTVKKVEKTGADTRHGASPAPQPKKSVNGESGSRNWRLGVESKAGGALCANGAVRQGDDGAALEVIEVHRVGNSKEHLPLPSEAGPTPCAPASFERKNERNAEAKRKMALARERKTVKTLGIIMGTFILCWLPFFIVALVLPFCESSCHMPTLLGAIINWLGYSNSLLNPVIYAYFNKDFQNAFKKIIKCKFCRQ

[10] = biological target: T4, 5-hydroxytryptamine receptor 2C (Homo sapiens, UniProt P28335); assay: Agonist activity at human 5-HT2C receptor expressed in HEK293 cells assessed as calcium flux by FLIPR assay; format: functional, cell-based
T4 sequence (P28335 whole entry): T2 sequence (whole entry)

hERG (KCNH2) [11] = biological target: T3, hERG (KCNH2); assay: Inhibition of human ERG channel expressed in CHO cells at 10 uM by patch clamp method; format: cell-based; settings: CHO cells expressing human ERG channel; outline: as §3
[12] = biological target: Alpha-2A adrenergic receptor (Homo sapiens, UniProt P08913); assay: Binding affinity to adrenergic alpha-2A receptor (unknown origin)
hERG (KCNH2) [13] = biological target: T3, hERG (KCNH2); assay: as §2; format: cell-based; settings: CHO cells expressing human ERG channel; remark: listed apart in the source
hERG (KCNH2) [14] = biological target: T3, hERG (KCNH2); assay: Inhibition of human ERG channel expressed in CHO cells at 3.3 uM by patch clamp method; format: cell-based; settings: CHO cells expressing human ERG channel; outline: as §3
[15] = biological target: Alpha-2B adrenergic receptor (Homo sapiens, UniProt P18089); assay: Binding affinity to adrenergic alpha-2B receptor (unknown origin)
Sequence of Alpha-2B adrenergic receptor (P18089 whole entry): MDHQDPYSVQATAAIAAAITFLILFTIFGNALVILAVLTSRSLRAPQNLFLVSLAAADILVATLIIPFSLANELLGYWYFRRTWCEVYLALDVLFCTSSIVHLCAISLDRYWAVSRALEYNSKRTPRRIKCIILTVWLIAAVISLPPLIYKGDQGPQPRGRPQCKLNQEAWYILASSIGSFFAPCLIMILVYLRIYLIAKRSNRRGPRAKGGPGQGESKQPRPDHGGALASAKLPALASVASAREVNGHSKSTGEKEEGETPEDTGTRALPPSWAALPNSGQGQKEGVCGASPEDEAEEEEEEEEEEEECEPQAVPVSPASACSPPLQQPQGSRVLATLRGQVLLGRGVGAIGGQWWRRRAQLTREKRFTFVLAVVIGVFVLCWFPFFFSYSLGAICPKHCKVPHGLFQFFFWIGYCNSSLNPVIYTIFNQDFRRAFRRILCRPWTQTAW

[16] = biological target: Alpha-2C adrenergic receptor (Homo sapiens, UniProt P18825); assay: Binding affinity to adrenergic alpha-2C receptor (unknown origin)
[17] = biological target: 5-hydroxytryptamine receptor 2B (Homo sapiens, UniProt P41595); assay: Agonist activity at human 5-HT2B receptor expressed in HEK293 cells assessed as calcium flux at 10 uM by FLIPR assay; format: functional, cell-based
Outline: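 Flp-In-293 cells stably expressing human 5-HT2A, 5-HT2B or 5-HT2C-INI, grown in DMEM with 10% dialyzed FBS, then plated for 24 h in 1% dialyzed FBS. Cells were loaded 1 h at 37 °C with calcium dye in Hepes-buffered HBSS, pH 7.40, containing 2.5 mM probenecid. FLIPR read 10 s baseline, then 120 s after drug addition.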

Mus musculus = assay: Antipsychotic activity in C57BL/6J mouse assessed as reduction of amphetamine-induced locomotor activity administered ip 15 mins prior to amphetamine challenge measured for 105 mins by open field test relative to vehicle-treated control; format: functional, organism-based
[18] = biological target: Voltage-gated inwardly rectifying potassium channel KCNH2 (Homo sapiens, UniProt Q12809); assay: Inhibition of human ERG channel expressed in CHO cells by patch clamp method; format: cell-based; settings: human, cho
Sequence of Voltage-gated inwardly rectifying potassium channel KCNH2 (Q12809 whole entry): as the sequence (Q12809 whole entry) above

CYP2B6 = biological target: T5, CYP2B6 (Homo sapiens, UniProt P20813); assay: Inhibition of human CYP2B6 using bupropion as substrate at 10 uM; format: ADME; settings: probe bupropion
T5 sequence (P20813 whole entry): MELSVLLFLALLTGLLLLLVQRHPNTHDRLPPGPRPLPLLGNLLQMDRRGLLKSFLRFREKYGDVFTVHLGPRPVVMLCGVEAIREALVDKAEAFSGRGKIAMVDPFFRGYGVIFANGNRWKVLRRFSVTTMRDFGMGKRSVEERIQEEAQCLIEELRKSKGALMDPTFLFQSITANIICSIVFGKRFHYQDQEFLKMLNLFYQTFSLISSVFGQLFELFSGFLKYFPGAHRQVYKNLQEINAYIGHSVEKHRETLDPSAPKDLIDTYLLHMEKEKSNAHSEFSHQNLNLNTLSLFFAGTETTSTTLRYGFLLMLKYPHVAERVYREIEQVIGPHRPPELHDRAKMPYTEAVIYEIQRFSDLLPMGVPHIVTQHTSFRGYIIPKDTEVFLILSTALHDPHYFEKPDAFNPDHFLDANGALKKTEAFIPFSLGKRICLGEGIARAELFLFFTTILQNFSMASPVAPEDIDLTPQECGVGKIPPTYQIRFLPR

T1 sequence (P28223 whole entry): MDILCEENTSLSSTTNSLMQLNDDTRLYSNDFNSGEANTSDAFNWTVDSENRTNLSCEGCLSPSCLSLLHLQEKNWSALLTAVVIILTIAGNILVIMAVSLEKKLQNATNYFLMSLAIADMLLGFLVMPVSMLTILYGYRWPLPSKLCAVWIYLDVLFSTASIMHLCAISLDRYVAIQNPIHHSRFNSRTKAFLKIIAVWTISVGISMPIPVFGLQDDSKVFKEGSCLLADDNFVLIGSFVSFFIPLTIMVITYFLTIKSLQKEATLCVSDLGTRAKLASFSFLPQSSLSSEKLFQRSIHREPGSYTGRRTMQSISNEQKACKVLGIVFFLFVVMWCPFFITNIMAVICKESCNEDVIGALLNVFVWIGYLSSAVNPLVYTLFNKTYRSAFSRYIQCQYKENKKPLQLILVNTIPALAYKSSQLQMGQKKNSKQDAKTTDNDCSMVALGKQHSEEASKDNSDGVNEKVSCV

NC[C@H]1C[C@@H]1c1cc(O)ccc1OCC1CC1
bioavailability [1]: 3.2%

C=CCOc1ccc(F)cc1[C@H]1C[C@@H]1CN.Cl
EC50 [2]: 374 nM | inhibition at 10 µM (CYP2C19): 22% | inhibition at 10 µM (CYP2C9): 35% | Ratio EC50 (Homo sapiens): 89 | Ki [3]: < 1000 nM | inhibition at 10 µM (CYP2D6): 43% | Ki (D(3) dopamine receptor): < 1000 nM | Ki [4]: < 1000 nM | inhibition at 10 µM (CYP3A4): 15% | Emax [5]: 87% | inhibition at […] (hERG (KCNH2) [6]): 6.4% | Emax [7]: 56% | inhibition at 30 µM (hERG (KCNH2) [8]): 45% | Ki [9]: < 1000 nM | EC50 [10]: 4.2 nM | inhibition at 10 µM (hERG (KCNH2) [11]): 29% | Ki [12]: < 1000 nM | inhibition at […] (hERG (KCNH2) [13]): 8.7% | inhibition at 3.3 µM (hERG (KCNH2) [14]): 18% | Ki [15]: < 1000 nM | Ki [16]: < 1000 nM | Activity [17]: inactive | Activity (Mus musculus): Dose-dependent effect | inhibition (INH) [18]: Dose-dependent effect | inhibition at 10 µM (CYP2B6): 80%
